# Laboratory results taken from article PMC5817038 (Bioorganic & medicinal chemistry letters, 2018).
# Read-outs that look alike come from different tables or passages of the source.
# Experiments:
# [1] = test system: wild-type IDH1; details: read-out: IC50 against wild-type IDH1 (reported); literature value; cited from earlier work
# [2] = test system: IDH1-mutated glioma xenografts; details: cited from earlier work
# [3] = biological target: IDH1-R132H (Homo sapiens, UniProt O75874, R132H); assay type: biochemical
# Sequence of IDH1-R132H (O75874 whole entry R132H): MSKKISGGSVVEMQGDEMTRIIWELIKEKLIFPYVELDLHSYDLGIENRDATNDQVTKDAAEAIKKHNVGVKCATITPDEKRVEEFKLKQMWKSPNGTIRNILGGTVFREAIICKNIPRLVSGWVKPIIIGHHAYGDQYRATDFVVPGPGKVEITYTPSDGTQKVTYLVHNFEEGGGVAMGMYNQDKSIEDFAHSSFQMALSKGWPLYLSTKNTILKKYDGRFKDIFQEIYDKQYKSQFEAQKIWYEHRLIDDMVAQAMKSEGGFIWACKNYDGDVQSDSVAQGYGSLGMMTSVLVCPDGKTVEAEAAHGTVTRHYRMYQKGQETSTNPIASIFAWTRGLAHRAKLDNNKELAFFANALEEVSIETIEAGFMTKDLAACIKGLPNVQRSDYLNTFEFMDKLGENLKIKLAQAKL
# [4] = normal mice; cited from earlier work
# [5] = test system: HCT116 colorectal carcinoma cell line expressing heterozygous IDH1-R132H; experiment: Cell uptake of radiolabeled compounds, IDH1-mutated HCT116 vs isogenic WT-IDH1; assay type: cell-based
# Procedure, shortened: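 Isogenic HCT116 lines expressing IDH1-R132H or wild-type IDH1 were incubated with the 125I-labelled iodo analogue or the 18F-labelled fluoro inhibitor, no-carrier-added, and cell-associated radioactivity was measured over time. Uptake ratio is mutant IDH1 over WT-IDH1 uptake. Three wells per point, mean ± SEM; Student's t-test, P < 0.05.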
# [6] = test system: IDH1-mutated astrocytoma cell line (IMA); experiment: Cell uptake of radiolabeled compounds, IDH1-mutated astrocytoma; assay type: cell-based; details: time course
# Procedure, shortened: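 Radioiodinated or 18F-labelled test compounds, prepared no-carrier-added, were incubated with IDH1-mutated cells and their isogenic WT-IDH1 counterparts. Uptake was followed over time, starting at 5 min, and compared between mutant and WT lines as uptake ratios. Each condition was run in three wells, reported as mean ± SEM, with significance by Student's t-test.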
# [7] = test system: HCT116 IDH1-R132H tumor xenografts; experiment: Tissue distribution in athymic mice bearing IDH1-mutated HCT116 tumor xenografts; assay type: in vivo
# Procedure, shortened: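 Athymic mice bearing IDH1-mutated HCT116 xenografts received either the 131I- or the 18F-labelled test compound, in separate groups. Tissues were sampled from 0.5 to 4 h after injection. Uptake is given as %ID/g, or as %ID for liver plus intestines. Five animals per time point, mean ± SEM. WT-IDH1 tumour-bearing mice were also examined at 1–4 h.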
structure (smiles),measurement,setting,value
Cc1ccccc1C(C(=O)NC1CCCCC1)N(C(=O)Cn1ccnc1C)c1cccc(F)c1 (stereo not shown) [AGI-5198],IC50,[1],> 100 µM
same,D-2-HG production,[2],inhibit D-2-HG production
same,anti-tumor effect,[2],anti-tumor effects
same,inhibition at 12.25 µM,[3]; read-out: enzyme inhibition (maximal),100%
Cc1ccccc1C(C(=O)NC1CCCC1)N(C(=O)Cn1cnc2ccccc21)c1cccc(F)c1 (stereo not shown) [ML-309],blood-brain-barrier (BBB) permeability,[4],lack of blood-brain-barrier (BBB) permeability
Cc1ccccc1C(C(=O)NC1CCCCC1)N(C(=O)Cn1ccnc1C)c1cccc([18F])c1 (stereo not shown) [[^18F]AGI-5198],uptake ratio IDH1-mutated/WT-IDH1,"[5]; HCT116, 5 min",about 1.6
same,uptake ratio IDH1-mutated/WT-IDH1,"[5]; HCT116, 30 min, remaining at that level until 120 min",~2.0
same,uptake in IDH1-mutated vs WT-IDH1 cells,[6],higher only at 5 min but not thereafter
same,uptake and retention in brain,[7]; 0.5-4 h,very low
same,tumor uptake,[7]; 0.5 h post injection,0.84 ± 0.18 % ID/g
same,blood activity,[7]; 30 min post injection,0.88 ± 0.16 % ID/g
same,peak tumor-to-muscle ratio (TMR),[7]; 2 h,2.5 ± 1.0
same,peak tumor-to-blood ratio (TBR),[7]; 4 h,3.0 ± 1.3
same,blood activity,[7]; 4 h post injection,~ 0.1 % ID/g
same,"liver and intestines, share of injected dose",[7]; 4 h post injection,87 ± 7 % ID
same,tumor uptake,[7]; 4 h post injection,0.33 ± 0.08 % ID/g
same,stability against dehalogenation in vivo,"[7]; mouse, in vivo",stable against dehalogenation in vivo
Cc1ccccc1C(C(=O)NC1CCCCC1)N(C(=O)Cn1ccnc1C)c1cccc(I)c1 (stereo not shown) [compound 1],enzyme inhibition (maximal),[3]; at 6.12 μM,100%
Cc1ccccc1C(C(=O)NC1CCCCC1)N(C(=O)CNc1ccc(F)nc1)c1cccc(F)c1 (stereo not shown) [compound 2],enzyme inhibition (maximal),[3]; at 12.25 μM,71.3 ± 5.3%
